Reference: ChEMBL document CHEMBL3525900, “Pharmacokinetics, distribution, and metabolism of [14C]sunitinib in rats, monkeys, and humans” (Drug Metab Dispos, 2012)

Key:
[1] = system: Cynomolgus monkey; experiment: Terminal half life as total radioactivity in female cynomolgus monkey plasma at 6 mg/kg, po administered as single dose by LC/MS/MS analysis; format: ADME, organism-based, Macaca fascicularis; parameters: dose 6 mg/kg, dosed compound name [14C]Sunitinib, route oral; settings: in vivo
[2] = system: Rattus norvegicus; experiment: Drug recovery in cage residue of female Sprague-Dawley rat at 15 mg/kg, po administered as single dose during 0 to 72 hrs by liquid scintillation counting; format: ADME, organism-based; parameters: dose 15 mg/kg, dosed compound name [14C]Sunitinib, route oral; settings: in vivo
[3] = system: Rattus norvegicus; experiment: Total drug recovery in male Sprague-Dawley rat at 15 mg/kg, po administered as single dose during 0 to 72 hrs by liquid scintillation counting; format: ADME, organism-based; parameters: dose 15 mg/kg, dosed compound name [14C]Sunitinib, route oral; settings: in vivo
[4] = system: Cynomolgus monkey; experiment: Drug recovery in cage residue of male cynomolgus monkey at 6 mg/kg, po administered as single dose during 0 to 336 hrs by liquid scintillation counting; format: ADME, organism-based, Macaca fascicularis; parameters: dose 6 mg/kg, dosed compound name [14C]Sunitinib, route oral; settings: in vivo
[5] = system: Lung; experiment: Drug concentration in female albino rat lung assessed as radioactivity per gram of tissue at 20 mg/kg administered as single dose via gastric gavage measured after 3 hrs by autoradiographic analysis; format: ADME, organism-based; parameters: dose 20 mg/kg, dosed compound name [14C]Sunitinib; settings: in vivo, po
In short: (§1)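 Sprague Dawley albino rats, ca 7-8 weeks old, dosed once by gastric gavage with [14C]sunitinib L-malate (15 mg freebase/kg, 100 µCi/kg). One male and one female killed by CO2 at 3, 6, 24, 72 and 168 h. Carcasses frozen in solid CO2/hexane, embedded and cut into 30 µm sagittal sections, then freeze-dried. Radioactivity quantified by whole-body autoradiography against standards by regression, background subtracted.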

[6] = system: Ovary; experiment: Drug concentration in female albino rat ovary assessed as radioactivity per gram of tissue at 20 mg/kg administered as single dose via gastric gavage measured after 3 hrs by autoradiographic analysis; format: ADME, organism-based, Female gonad; parameters: dose 20 mg/kg, dosed compound name [14C]Sunitinib; settings: in vivo, po
In short: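 Sprague Dawley (albino) and Lister Hooded (pigmented) rats, ca 7-8 weeks old, 179-310 g, acclimated 7 days. Single gavage dose of [14C]sunitinib L-malate (15 mg freebase/kg, 100 µCi/kg). One male and one female killed by CO2 per time point: albino at 3, 6, 24, 72, 168 h; pigmented at 24, 72, 168, 336 h. Carcasses frozen in solid CO2/hexane, 30 µm sagittal sections freeze-dried. Tissue radioactivity read by quantitative whole-body autoradiography against regression of standards, mean background subtracted.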

[7] = system: Large intestine; experiment: Drug concentration in male Lister Hooded pigmented rat large intestine assessed as radioactivity per gram of tissue at 20 mg/kg administered as single dose via gastric gavage measured after 24 hrs by autoradiographic analysis; format: ADME, organism-based; parameters: dose 20 mg/kg, dosed compound name [14C]Sunitinib; settings: in vivo, po
[8] = Drug concentration in male Lister Hooded pigmented rat pituitary gland assessed as radioactivity per gram of tissue at 20 mg/kg administered as single dose via gastric gavage measured after 24 hrs by autoradiographic analysis; format: ADME, organism-based; parameters: dose 20 mg/kg, dosed compound name [14C]Sunitinib; settings: in vivo, po
[9] = system: Zone of skin; experiment: Drug concentration in male Lister Hooded pigmented rat abdomen skin assessed as radioactivity per gram of tissue at 20 mg/kg administered as single dose via gastric gavage measured after 24 hrs by autoradiographic analysis; format: ADME, organism-based; parameters: dose 20 mg/kg, dosed compound name [14C]Sunitinib; settings: in vivo, po
[10] = system: Adrenal; experiment: Drug concentration in male albino rat adrenal assessed as radioactivity per gram of tissue at 20 mg/kg administered as single dose via gastric gavage measured after 6 hrs by autoradiographic analysis; format: ADME, organism-based; parameters: dose 20 mg/kg, dosed compound name [14C]Sunitinib; settings: in vivo, po
[11] = Drug concentration in male albino rat lymph node assessed as radioactivity per gram of tissue at 20 mg/kg administered as single dose via gastric gavage measured after 6 hrs by autoradiographic analysis; format: ADME, organism-based; parameters: dose 20 mg/kg, dosed compound name [14C]Sunitinib; settings: in vivo, po
[12] = Drug concentration in female albino rat uterus assessed as radioactivity per gram of tissue at 20 mg/kg administered as single dose via gastric gavage measured after 6 hrs by autoradiographic analysis; format: ADME, organism-based; parameters: dose 20 mg/kg, dosed compound name [14C]Sunitinib; settings: in vivo, po
[13] = system: Heart; experiment: Drug concentration in female albino rat heart assessed as radioactivity per gram of tissue at 20 mg/kg administered as single dose via gastric gavage measured after 6 hrs by autoradiographic analysis; format: ADME, organism-based; parameters: dose 20 mg/kg, dosed compound name [14C]Sunitinib; settings: in vivo, po; in short: as §1
[14] = Drug concentration in male Lister Hooded pigmented rat eye assessed as radioactivity per gram of tissue at 20 mg/kg administered as single dose via gastric gavage measured after 336 hrs by autoradiographic analysis; format: ADME, organism-based; parameters: dose 20 mg/kg, dosed compound name [14C]Sunitinib; settings: in vivo, po
[15] = system: Spleen; experiment: Drug concentration in male Lister Hooded pigmented rat spleen assessed as radioactivity per gram of tissue at 20 mg/kg administered as single dose via gastric gavage measured after 72 hrs by autoradiographic analysis; format: ADME, organism-based; parameters: dose 20 mg/kg, dosed compound name [14C]Sunitinib; settings: in vivo, po
[16] = Drug concentration in male Lister Hooded pigmented rat uveal tract assessed as radioactivity per gram of tissue at 20 mg/kg administered as single dose via gastric gavage measured after 72 hrs by autoradiographic analysis; format: ADME, organism-based; parameters: dose 20 mg/kg, dosed compound name [14C]Sunitinib; settings: in vivo, po
[17] = system: Blood; experiment: Drug concentration in female Lister Hooded pigmented rat blood assessed as radioactivity per gram of tissue at 20 mg/kg administered as single dose via gastric gavage measured after 24 hrs by autoradiographic analysis; format: ADME, organism-based; parameters: dose 20 mg/kg, dosed compound name [14C]Sunitinib; settings: in vivo, po
In short: (§2)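 Lister Hooded (pigmented) rats, ca 7-8 weeks old, acclimated 7 days, given [14C]sunitinib L-malate by gastric gavage at 20 mg/kg (15 mg freebase/kg, 100 µCi/kg). One male and one female killed by CO2 at 24, 72, 168 and 336 h. Carcasses frozen in solid CO2/hexane and embedded in frozen cellulose. 30 µm sagittal cryosections were freeze-dried. Tissue radioactivity measured by quantitative whole-body autoradiography against calibration standards, with background subtracted.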

[18] = system: Spleen; experiment: Drug concentration in male albino rat spleen assessed as radioactivity per gram of tissue at 20 mg/kg administered as single dose via gastric gavage measured after 24 hrs by autoradiographic analysis; format: ADME, organism-based; parameters: dose 20 mg/kg, dosed compound name [14C]Sunitinib; settings: in vivo, po
[19] = Drug concentration in male albino rat testis assessed as radioactivity per gram of tissue at 20 mg/kg administered as single dose via gastric gavage measured after 24 hrs by autoradiographic analysis; format: ADME, organism-based; parameters: dose 20 mg/kg, dosed compound name [14C]Sunitinib; settings: in vivo, po
[20] = system: Kidney; experiment: Drug concentration in male albino rat kidney assessed as radioactivity per gram of tissue at 20 mg/kg administered as single dose via gastric gavage measured after 72 hrs by autoradiographic analysis; format: ADME, organism-based; parameters: dose 20 mg/kg, dosed compound name [14C]Sunitinib; settings: in vivo, po
[21] = system: Zone of skin; experiment: Drug concentration in female albino rat abdomen skin assessed as radioactivity per gram of tissue at 20 mg/kg administered as single dose via gastric gavage measured after 24 hrs by autoradiographic analysis; format: ADME, organism-based; parameters: dose 20 mg/kg, dosed compound name [14C]Sunitinib; settings: in vivo, po
In short: (§3)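 Sprague Dawley (albino) rats, ca 7-8 weeks old, received a single gastric-gavage dose of [14C]sunitinib L-malate at 20 mg/kg (15 mg freebase/kg, 100 µCi/kg). One animal per sex killed by CO2 at 3, 6, 24, 72 and 168 h, then frozen in CO2/hexane. 30 µm sagittal sections were cut and freeze-dried. Radioactivity per gram quantified by whole-body autoradiography using regression against standards. LOQ 0.04–0.06 µg freebase equiv/g.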

[22] = system: Adrenal; experiment: Drug concentration in female albino rat adrenal assessed as radioactivity per gram of tissue at 20 mg/kg administered as single dose via gastric gavage measured after 72 hrs by autoradiographic analysis; format: ADME, organism-based; parameters: dose 20 mg/kg, dosed compound name [14C]Sunitinib; settings: in vivo, po; in short: as §3
[23] = system: Kidney; experiment: Drug concentration in female albino rat kidney assessed as radioactivity per gram of tissue at 20 mg/kg administered as single dose via gastric gavage measured after 72 hrs by autoradiographic analysis; format: ADME, organism-based; parameters: dose 20 mg/kg, dosed compound name [14C]Sunitinib; settings: in vivo, po; in short: as §1
[24] = system: Adrenal; experiment: Drug concentration in female albino rat adrenal assessed as radioactivity per gram of tissue at 20 mg/kg administered as single dose via gastric gavage measured after 24 hrs by autoradiographic analysis; format: ADME, organism-based; parameters: dose 20 mg/kg, dosed compound name [14C]Sunitinib; settings: in vivo, po; in short: as §3
[25] = Drug concentration in female albino rat lachrymal gland assessed as radioactivity per gram of tissue at 20 mg/kg administered as single dose via gastric gavage measured after 24 hrs by autoradiographic analysis; format: ADME, organism-based; parameters: dose 20 mg/kg, dosed compound name [14C]Sunitinib; settings: in vivo, po; in short: as §1
[26] = Drug concentration in female Lister Hooded pigmented rat pituitary gland assessed as radioactivity per gram of tissue at 20 mg/kg administered as single dose via gastric gavage measured after 24 hrs by autoradiographic analysis; format: ADME, organism-based; parameters: dose 20 mg/kg, dosed compound name [14C]Sunitinib; settings: in vivo, po; in short: as §2
[27] = Drug concentration in female Lister Hooded pigmented rat salivary gland assessed as radioactivity per gram of tissue at 20 mg/kg administered as single dose via gastric gavage measured after 24 hrs by autoradiographic analysis; format: ADME, organism-based; parameters: dose 20 mg/kg, dosed compound name [14C]Sunitinib; settings: in vivo, po; in short: as §2

CCN(CC)CCNC(=O)c1c(C)[nH]c(/[14CH]=C2\C(=O)Nc3ccc(F)cc32)c1C.O=C(O)C[C@H](O)C(=O)O
beta t1/2 [1]: 121 h | Radiolabel recovery [2]: 2.2% | Radiolabel recovery [3]: 85.1% | Radiolabel recovery [4]: 1.9% | Radiolabel recovery [5]: 28.98 ugequiv | Radiolabel recovery [6]: 10.92 ugequiv | Radiolabel recovery [7]: 0.69 ugequiv | Radiolabel recovery [8]: 7.71 ugequiv | Radiolabel recovery [9]: 5.57 ugequiv | Radiolabel recovery [10]: 13.57 ugequiv | Radiolabel recovery [11]: 11.26 ugequiv | Radiolabel recovery [12]: 6.63 ugequiv | Radiolabel recovery [13]: 6.18 ugequiv | Radiolabel recovery [14]: 39.4 ugequiv | Radiolabel recovery [15]: 0.13 ugequiv | Radiolabel recovery [16]: 147.37 ugequiv | Radiolabel recovery [17]: 0.14 ugequiv | Radiolabel recovery [18]: 1.23 ugequiv | Radiolabel recovery [19]: 2.8 ugequiv | Radiolabel recovery [20]: 0.16 ugequiv | Radiolabel recovery [21]: 4.16 ugequiv | Radiolabel recovery [22]: 1.52 ugequiv | Radiolabel recovery [23]: 0.39 ugequiv | Radiolabel recovery [24]: 7.65 ugequiv | Radiolabel recovery [25]: 6.79 ugequiv | Radiolabel recovery [26]: 2.87 ugequiv | Radiolabel recovery [27]: 1.66 ugequiv
